In ChEMBL document CHEMBL1145927 (J Med Chem, 2003):
pIC50: −log10 of the molar value.

Key:
[1] = molecular target: T1, Prostaglandin G/H synthase 1 (Ovis aries) (UniProt P05979); assay: Compound was tested for in vitro inhibition of recombinant ovine Prostaglandin G/H synthase 1 (COX-1) at a concentration of 100 uM
T1 sequence (whole entry): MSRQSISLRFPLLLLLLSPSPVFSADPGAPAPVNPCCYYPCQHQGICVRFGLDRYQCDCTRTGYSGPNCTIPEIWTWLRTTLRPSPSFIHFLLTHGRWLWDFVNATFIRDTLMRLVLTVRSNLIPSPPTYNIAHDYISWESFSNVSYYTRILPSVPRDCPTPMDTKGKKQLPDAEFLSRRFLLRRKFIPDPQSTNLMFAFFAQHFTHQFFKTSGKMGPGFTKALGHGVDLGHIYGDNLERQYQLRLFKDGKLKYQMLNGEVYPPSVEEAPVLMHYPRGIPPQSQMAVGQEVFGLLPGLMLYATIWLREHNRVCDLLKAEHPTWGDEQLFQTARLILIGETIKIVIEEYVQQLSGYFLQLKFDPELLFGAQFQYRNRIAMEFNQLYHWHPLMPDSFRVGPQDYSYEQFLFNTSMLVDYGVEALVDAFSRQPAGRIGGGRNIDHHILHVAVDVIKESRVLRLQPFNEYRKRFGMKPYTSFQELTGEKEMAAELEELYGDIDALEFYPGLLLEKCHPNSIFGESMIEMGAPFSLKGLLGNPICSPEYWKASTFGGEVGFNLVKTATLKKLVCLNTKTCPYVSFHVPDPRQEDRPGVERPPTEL
Outline: (§1)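 Supplied recombinant ovine COX-1 (5 units) preincubated 2 min at 25 °C in 0.1 M Tris-HCl pH 8.0 with 5 mM EDTA, 2 mM phenol and heme; compound or DMSO added, 20 min at 25 °C; started with 10 mM arachidonic acid stock, 2 min at 37 °C; stopped with HCl, SnCl2 reduction; prostaglandins by EIA; percent inhibition versus solvent control.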

[2] = molecular target: T2, Prostaglandin G/H synthase 2 (Homo sapiens) (UniProt P35354); details: at 1 µM
T2 sequence (whole entry): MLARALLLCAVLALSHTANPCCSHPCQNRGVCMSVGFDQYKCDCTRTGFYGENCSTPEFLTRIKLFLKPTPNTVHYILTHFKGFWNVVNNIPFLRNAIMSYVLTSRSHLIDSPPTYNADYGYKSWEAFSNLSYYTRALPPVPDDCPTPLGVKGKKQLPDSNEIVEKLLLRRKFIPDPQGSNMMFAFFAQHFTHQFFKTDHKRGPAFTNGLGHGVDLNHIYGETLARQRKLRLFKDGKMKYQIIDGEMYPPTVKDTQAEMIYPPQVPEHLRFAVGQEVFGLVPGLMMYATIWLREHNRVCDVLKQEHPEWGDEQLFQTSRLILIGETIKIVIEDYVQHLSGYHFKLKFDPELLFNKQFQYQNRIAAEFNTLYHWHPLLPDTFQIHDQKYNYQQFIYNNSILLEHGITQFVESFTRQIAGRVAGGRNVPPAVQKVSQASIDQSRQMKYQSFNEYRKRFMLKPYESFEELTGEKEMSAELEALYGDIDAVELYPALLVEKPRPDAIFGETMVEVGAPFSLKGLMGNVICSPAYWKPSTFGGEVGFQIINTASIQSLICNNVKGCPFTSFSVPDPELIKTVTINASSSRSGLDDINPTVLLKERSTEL

[3] = molecular target: T2, Prostaglandin G/H synthase 2 (Homo sapiens); details: at 10 µM
[4] = molecular target: T3, Prostaglandin G/H synthase 1 (Homo sapiens, UniProt P23219); assay: In vitro average percent Inhibition of Prostaglandin G/H synthase 1 (COX-1) at a concentration of 100 uM determined in human whole blood assay by human whole blood (HWB) assay; assay type: tissue-based
T3 sequence (P23219 whole entry): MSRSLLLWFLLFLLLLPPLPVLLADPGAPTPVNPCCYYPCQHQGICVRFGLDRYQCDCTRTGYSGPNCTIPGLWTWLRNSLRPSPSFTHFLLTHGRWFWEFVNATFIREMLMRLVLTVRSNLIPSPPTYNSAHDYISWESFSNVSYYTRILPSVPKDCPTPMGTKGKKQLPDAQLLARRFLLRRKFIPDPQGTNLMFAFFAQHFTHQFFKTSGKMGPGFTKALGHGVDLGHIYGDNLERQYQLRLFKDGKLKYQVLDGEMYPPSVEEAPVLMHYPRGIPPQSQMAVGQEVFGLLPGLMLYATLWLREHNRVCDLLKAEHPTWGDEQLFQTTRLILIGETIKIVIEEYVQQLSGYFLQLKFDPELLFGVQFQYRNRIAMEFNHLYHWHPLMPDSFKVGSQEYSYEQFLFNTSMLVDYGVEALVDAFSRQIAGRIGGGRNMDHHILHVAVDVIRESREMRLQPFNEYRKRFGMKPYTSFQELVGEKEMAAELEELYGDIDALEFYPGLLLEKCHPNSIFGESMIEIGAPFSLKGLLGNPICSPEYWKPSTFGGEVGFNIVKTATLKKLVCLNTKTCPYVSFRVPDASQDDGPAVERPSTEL

[5] = molecular target: T3, Prostaglandin G/H synthase 1; assay: In vitro average percent Inhibition of Prostaglandin G/H synthase 1 (COX-1) at a concentration of 100 uM determined in human whole blood by human whole blood (HWB) assay; assay type: tissue-based
[6] = molecular target: T2, Prostaglandin G/H synthase 2 (Homo sapiens); assay: In vitro average percent Inhibition of Prostaglandin G/H synthase 2 (COX-2) at a concentration of 10 uM determined by human whole blood (HWB) assay
Outline: (§2)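 Heparinized whole blood from male or female donors free of aspirin/NSAIDs for 14 days, 1 mL aliquots pre-warmed 15 min at 37 °C, 5% CO2; compound in DMSO, duplicate wells; COX-2 induced by E. coli LPS added 4.5 h later, incubated 5 h; stopped on ice with 2 mM EGTA; plasma methanol-extracted, TXB2 by EIA; average of two donors.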

[7] = molecular target: T3, Prostaglandin G/H synthase 1; assay: In vitro average percent inhibition of human prostaglandin G/H synthase 1 (COX-1) at a concentration of 100 uM
Outline: as §1, with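 “human” for “ovine”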

[8] = molecular target: T4, Prostaglandin G/H synthase 2 (Homo sapiens, UniProt P35354); assay: Compound was tested for the inhibition of recombinant human Prostaglandin G/H synthase 2 (COX-2) by enzyme Assay
T4 sequence (P35354 whole entry): T2 sequence (whole entry)

[9] = molecular target: T3, Prostaglandin G/H synthase 1; assay: Compound was tested for in vitro inhibition of recombinant human Prostaglandin G/H synthase 1 (COX-1) by enzyme Assay
[10] = molecular target: T3, Prostaglandin G/H synthase 1; details: at 100 µM
[11] = molecular target: T4, Prostaglandin G/H synthase 2; assay: Compound was tested for the inhibition of recombinant human Prostaglandin G/H synthase 2 (COX-2)
[12] = molecular target: T3, Prostaglandin G/H synthase 1; assay: Compound was tested for the inhibition of recombinant human Prostaglandin G/H synthase 1 (COX-1)
[13] = molecular target: T3, Prostaglandin G/H synthase 1; assay: Compound was tested for the inhibition of human Prostaglandin G/H synthase 1 (COX-1) in human whole blood; assay type: tissue-based
[14] = molecular target: T3, Prostaglandin G/H synthase 1; assay: In vitro average percent Inhibition of Prostaglandin G/H synthase 1 (COX-1) at a concentration of 100 uM in human whole blood by human whole blood assay; assay type: tissue-based
[15] = molecular target: T2, Prostaglandin G/H synthase 2 (Homo sapiens); details: Blood; at 1 µM
[16] = molecular target: T2, Prostaglandin G/H synthase 2 (Homo sapiens); details: Blood; at 10 µM
[17] = molecular target: T3, Prostaglandin G/H synthase 1; assay: In vitro average percent Inhibition of inhibition of Prostaglandin G/H synthase 1 (COX-1) at a concentration of 100 uM in human whole blood by human whole blood assay; assay type: tissue-based
[18] = molecular target: T2, Prostaglandin G/H synthase 2 (Homo sapiens); assay: In vitro average percent Inhibition of Prostaglandin G/H synthase 2 (COX-2) at a concentration of 1 uM determined in human whole blood by human whole blood assay; assay type: tissue-based; outline: as §2
[19] = molecular target: T2, Prostaglandin G/H synthase 2 (Homo sapiens); assay: In vitro average percent Inhibition of Prostaglandin G/H synthase 2 (COX-2) at a concentration of 10 uM determined in human whole blood by human whole blood assay; assay type: tissue-based; outline: as §2
[20] = molecular target: T4, Prostaglandin G/H synthase 2; assay: Compound was tested for the inhibition of human Prostaglandin G/H synthase 2 (COX-2) in human whole blood; assay type: tissue-based
[21] = molecular target: T3, Prostaglandin G/H synthase 1; assay: In vitro average percent uM in human whole blood by human whole blood assay; assay type: tissue-based; details: concentration not given here
[22] = molecular target: T2, Prostaglandin G/H synthase 2 (Homo sapiens); assay: In vitro average percent Inhibition of Prostaglandin G/H synthase 2 (COX-2) at a concentration of 10 uM determined human whole blood by human whole blood (HWB) assay; outline: as §2
[23] = molecular target: T2, Prostaglandin G/H synthase 2 (Homo sapiens); assay: In vitro average percent Inhibition of Prostaglandin G/H synthase 2(COX-2) at a concentration of 1 uM determined in human whole blood by human whole blood (HWB) assay; assay type: tissue-based; outline: as §2
[24] = molecular target: T3, Prostaglandin G/H synthase 1; assay: In vitro average percent Inhibition of […] Prostaglandin G/H synthase 1 (COX-1) at a concentration of 100 uM determined by human whole blood (HWB) assay
[25] = molecular target: T3, Prostaglandin G/H synthase 1; assay: Compound was tested for in vitro Prostaglandin G/H synthase 1 (COX-1) idetermined in human whole blood by human whole blood assay; assay type: tissue-based
Outline: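 Heparinised (20 U/mL) whole blood from non-fasted donors free of aspirin/NSAIDs for 14 days, 1 mL aliquots, pre-warmed 15 min at 37 °C, 5% CO2 on a rotating shaker. DMSO-diluted compound added in duplicate; incubation ended 30 min after A23187 by ice and 2 mM EGTA (final). Plasma methanol-extracted, TXB2 by EIA; average of two donors.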

`CS(=O)(=O)c1ccc(-c2cc3c(cc2Cc2ccc(F)cc2)OCO3)cc1` showed an inhibition [1] of 10%, an inhibition [2] of 10% and an inhibition [3] of 0%.

Work on `CS(=O)(=O)c1ccc(-c2ccccc2C=C2CCCCC2)cc1` yielded an inhibition [4] of 60%.

`CS(=O)(=O)c1ccc(-c2cc3c(cc2C(=O)c2cnccc2Br)OCO3)cc1` showed an inhibition [1] of 40%, an inhibition [2] of 10% and an inhibition [3] of 0%.

For `CS(=O)(=O)c1ccc(-c2cc3c(cc2Cc2cc(F)cc(F)c2)OCCO3)cc1`, the inhibition [5] was 70% and the inhibition [6] was 40%.

In the case of `CS(=O)(=O)c1ccc(-c2cc3c(cc2C=C2CCCCC2)OCO3)cc1`, the inhibition [7] was 50%, the pIC50 [8] was 7.15 and the pIC50 [9] was under 4.00. For the same compound, the inhibition [2] was 90%, the inhibition [10] was 0% and the inhibition [3] was 90%.

In the case of `NS(=O)(=O)c1ccc(-c2cc3c(cc2Cc2ccccc2)OCO3)cc1`, the inhibition [5] was 90%, the pIC50 [11] was 7.30 and the pIC50 [12] was 4.60. The pIC50 [13] was 4.22, the inhibition [2] was 85% and the inhibition [10] was 90%. For the same compound, the inhibition [3] was 90%.

With `Cc1ccc(Cc2cc3c(cc2-c2ccc(S(C)(=O)=O)cc2)OCO3)cc1` the inhibition [14] was 45%, the inhibition [1] was 25% and the inhibition [15] was 0%. For the same compound, the inhibition [16] was 10%, the inhibition [2] was 50% and the inhibition [3] was 80%.

Work on `CS(=O)(=O)c1ccc(-c2cc3c(cc2Cc2cc(F)cc(F)c2)OCO3)cc1` yielded an inhibition [1] of 15%, an inhibition [17] of 70% and an inhibition [15] of 15%. For the same compound, the inhibition [16] was 40%, the inhibition [2] was 90% and the inhibition [3] was 90%.

In the case of `CS(=O)(=O)c1ccc(-c2cc3c(cc2CCCc2ccccc2)OCO3)cc1`, the inhibition [7] was 65%, the inhibition [18] was 15% and the inhibition [19] was 35%. The inhibition [2] was 15%, the inhibition [10] was 10% and the inhibition [3] was 0%.

Work on `CS(=O)(=O)c1ccc(-c2cc3c(cc2C(=O)c2cccc(F)c2)OCO3)cc1` yielded an inhibition [7] of 50%, a pIC50 [20] of 6.00 and a pIC50 [13] of 4.70.

Compound `Cc1cccc(C(=O)c2cc3c(cc2-c2ccc(S(C)(=O)=O)cc2)OCO3)c1` has an inhibition [1] of 0%, an inhibition [21] of 95% and an inhibition [15] of 40%. The inhibition [16] was 85%, the inhibition [2] was 10% and the inhibition [3] was 40%.

In the case of `CS(=O)(=O)c1ccc(-c2ccccc2C(=O)c2cccc(F)c2)cc1`, the inhibition [5] was 45% and the inhibition [22] was 40%.

`CS(=O)(=O)c1ccc(-c2ccccc2Cc2cccc(F)c2)cc1` gave an inhibition [5] of 35%.

In the case of `CS(=O)(=O)c1ccc(-c2cc3c(cc2C=C2CCCC2)OCO3)cc1`, the inhibition [7] was 70%, the inhibition [1] was 80% and the inhibition [2] was 65%. It also gave an inhibition [3] of 90%.

`CS(=O)(=O)c1ccc(-c2cc3c(cc2-c2cc(F)cc(F)c2)OCO3)cc1` was tested, and the inhibition [6] was 35%, the inhibition [23] was 0% and the inhibition [24] was 65%.

Compound `CS(=O)(=O)c1ccc(-c2cc3c(cc2C=C2CCCCCC2)OCO3)cc1` has an inhibition [7] of 35%, an inhibition [1] of 0% and a pIC50 [11] of 6.70. For the same compound, the pIC50 [12] was under 4.00, the inhibition [2] was 100% and the inhibition [3] was 100%.

Compound `CS(=O)(=O)c1ccc(C2=C(c3ccccc3)C(=O)OC2)cc1` has an inhibition [14] of 75%, an inhibition [15] of 75% and an inhibition [2] of 40%. The inhibition [10] was 0%.

For `CS(=O)(=O)c1ccc(-c2cc3c(cc2CC2CCCC2)OCO3)cc1`, the inhibition [1] was 20%, the inhibition [2] was 40% and the inhibition [3] was 70%.

Compound `CS(=O)(=O)c1ccc(-c2cc3c(cc2C(=O)c2ccccc2)OCO3)cc1` has an inhibition [14] of 75%, an inhibition [15] of 25% and an inhibition [16] of 65%. For the same compound, the inhibition [2] was 10%, the inhibition [10] was 0% and the inhibition [3] was 90%.

`COc1cc(Cc2cc(F)cc(F)c2)c(-c2ccc(S(C)(=O)=O)cc2)cc1OC` was tested, and the inhibition [5] was 0% and the inhibition [6] was 15%.

With `CS(=O)(=O)c1ccc(-c2cc3c(cc2Cc2cccnc2)OCO3)cc1` the inhibition [14] was 35%, the inhibition [15] was 15% and the inhibition [16] was 15%. For the same compound, the inhibition [2] was 0%, the inhibition [10] was 30% and the inhibition [3] was 65%.

With `CS(=O)(=O)c1ccc(-c2cc3c(cc2CC2CCCCCC2)OCO3)cc1` the inhibition [7] was 40%, the inhibition [1] was 10% and the inhibition [2] was 90%. For the same compound, the inhibition [3] was 100%.

With `CS(=O)(=O)c1ccc(-c2cc3c(cc2Cc2ccccc2)OCO3)cc1` the inhibition [7] was 65%, the pIC50 [20] was 5.00 and the pIC50 [25] was 4.22. The inhibition [16] was 50%, the inhibition [2] was 85% and the inhibition [10] was 0%. The inhibition [3] was 85%.
